Data reported in ChEMBL document CHEMBL3751796, “Structure-Based Discovery of Novel Cyclophilin A Inhibitors for the Treatment of Hepatitis C Virus Infections” (J Med Chem, 2015).

Assays:
[1] = Cytotoxicity against mock-infected human Huh7.5 cells assessed as reduction in cell viability incubated for 5 hrs by MTT assay; type: cell-based, Huh-7; details: mock-infected Huh7.5 cells
In short: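 Mock-infected Huh7.5 cells run alongside the JFH1-Luc antiviral assay with 3-fold serial dilutions. Viability read by MTT assay to give CC50.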

Hepatitis C virus = test: Antiviral activity against recombinant HCV genotype 2a JFH1 infected in human […] for 5 hrs measured on day 3 post infection by luciferase reporter gene assay; type: functional, organism-based, Hepacivirus hominis; details: JFH-1, Huh-7
In short: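 Huh7.5 cells infected with JFH1-Luc virus (MOI 0.004) for 5 h at 37 °C with 3-fold serial dilutions of compound. Renilla luciferase read from lysates on day 3 postinfection to derive EC50.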

[2] = Selectivity index, ratio of CC50 for mock-infected human Huh7.5 cells to EC50 for recombinant HCV genotype 2a JFH1; set-up: species or system Huh-7
In short: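 Huh7.5 cells infected with JFH1-Luc virus (MOI 0.004, 5 h, 37 °C) in the presence of 3-fold serial dilutions. EC50 came from Renilla luciferase on day 3. CC50 came from MTT viability of mock-infected Huh7.5 cells treated in parallel. SI = CC50/EC50.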

SMILES	CC50 at 5 h [1]	EC50 (Hepatitis C virus)	Ratio CC50/EC50 [2]
COc1ccccc1N(C(=O)Cc1c[nH]c2ccccc12)C(C(=O)NC1CCCCC1)c1cc(OC)c(OC)c(OC)c1 (configuration not stated)	23.2 µM	> 23.2 µM	–
COc1ccc(N(C(=O)Cc2c[nH]c3ccccc23)C(C(=O)NC2CCCCC2)c2ccc(OC)c(OC)c2OC)cc1OC (configuration not stated)	27.1 µM	> 27.1 µM	–
COc1ccc(N(C(=O)c2cc(C)ccc2C)C(C(=O)NC2CCCCC2)c2ccc([N+](=O)[O-])cc2)cc1OC (configuration not stated)	68.3 µM	7.9 µM	8.6
COc1cccc(CCN(C(=O)c2ccc(Cl)nc2)C(C(=O)NC2CCCCC2)c2ccc([N+](=O)[O-])cc2)c1 (configuration not stated)	> 100 µM	7.2 µM	>13.8
CCCCCNC(=O)C(c1ccc2c(c1)OCO2)N(C(=O)CCCC)c1ccc(OC)c(OC)c1 (configuration not stated)	32.2 µM	> 32.2 µM	–
COc1ccc(CCC(=O)N(c2ccc(C(C)C)cc2)C(C(=O)NC2CCCCC2)c2ccc(Cl)cc2)cc1 (configuration not stated)	> 100 µM	> 100 µM	–
COc1ccc(N(C(=O)Cc2c[nH]c3ccccc23)C(C(=O)NC2CCCCC2)c2ccc(F)cc2)cc1 (configuration not stated)	63.6 µM	26.5 µM	2.4
COc1cccc(CCC(=O)N(c2ccc(OC)c(OC)c2)C(C(=O)NC2CCCCC2)c2ccc(O)cc2)c1 (configuration not stated)	51.5 µM	15.5 µM	3.3
COc1cc(C(C(=O)NC2CCCCC2)N(C(=O)Cc2c[nH]c3ccccc23)c2ccccc2)cc(OC)c1OC (configuration not stated)	36.8 µM	16.3 µM	2.2
COc1ccc(C(C(=O)NC2CCCCC2)N(C(=O)Cc2c[nH]c3ccccc23)c2ccccc2)cc1OC (configuration not stated)	22.5 µM	> 22.3 µM	–
COc1ccc(CCN(C(=O)c2ccccc2)C(C(=O)NC2CCCCC2)c2ccc([N+](=O)[O-])cc2)cc1OC (configuration not stated)	> 100 µM	8.9 µM	>11.2
O=C(NC1CCCCC1)C(c1ccc(Cl)cc1)N(C(=O)Cc1c[nH]c2ccccc12)c1ccccc1 (configuration not stated)	10.2 µM	3.3 µM	3.1
COc1ccc([N+](=O)[O-])c(C(=O)N(CCc2ccc(OC)c(OC)c2)C(C(=O)NC2CCCCC2)c2ccc([N+](=O)[O-])cc2)c1 (configuration not stated)	> 100 µM	34.8 µM	>2.8
NC(=O)c1ncn([C@@H]2O[C@H](CO)[C@@H](O)[C@H]2O)n1 [RIBAVIRIN]	> 100 µM	16.3 µM	>6.1
COc1ccc(CCC(=O)N(c2ccc(Br)cc2)C(C(=O)NC2CCCCC2)c2ccc([N+](=O)[O-])cc2)cc1 (configuration not stated)	9.8 µM	6.1 µM	1.6
COc1ccc(CCC(=O)N(c2ccc(OC)c(OC)c2)C(C(=O)NC2CCCCC2)c2ccc(Cl)cc2)cc1 (configuration not stated)	57.4 µM	31.1 µM	1.8
COc1ccc(N(C(=O)c2cccc(C)c2C)C(C(=O)NC2CCCCC2)c2ccc(O)cc2)cc1OC (configuration not stated)	69.8 µM	11.4 µM	6.1
CC(=O)N(c1ccc(C(C)C)cc1)C(C(=O)NC1CCCCC1)c1ccc(Cl)cc1 (configuration not stated)	89.2 µM	10.8 µM	8.2
O=C(NC1CCCCC1)C(c1ccccc1)N(C(=O)Cc1c[nH]c2ccccc12)c1ccccc1 (configuration not stated)	30.5 µM	> 30.5 µM	–
CC(C)c1ccc(N(C(=O)c2ccccc2)C(C(=O)NC2CCCCC2)c2ccc(Cl)cc2)cc1 (configuration not stated)	64.5 µM	6.7 µM	9.6
COc1ccc(N(C(=O)Cc2c[nH]c3ccccc23)C(C(=O)NC2CCCCC2)c2ccc([N+](=O)[O-])cc2)cc1 (configuration not stated)	8.5 µM	2.5 µM	3.4
